Experimental data reported in ChEMBL document CHEMBL1125520, “Improved brain delivery of AZT using a glycosyl phosphotriester prodrug” (1992).

Columns and labels:
Mus musculus [1] = assay: In Vivo detection in Mice brains after oral administration of 58.33 mg/kg detected in the form of AZT 5`-P after 2 hr; format: functional
Mus musculus [2] = assay: In Vivo detection in Mice brains after oral administration of 58.33 mg/kg detected in the form of AZT 5`-P after 48 hr; format: functional
Mus musculus [3] = assay: In Vivo detection in Mice brains after oral administration of 58.33 mg/kg detected in the form of AZT phosphodiester 3 after 24 hr; format: functional
Mus musculus [4] = assay: In Vivo detection in Mice brains after oral administration of 58.33 mg/kg detected in the form of AZT phosphodiester 3 after 2 hr; format: functional
Mus musculus [5] = assay: In Vivo detection in Mice brains after oral administration of 58.33 mg/kg detected in the form of AZT after 1 hr; format: functional
Mus musculus [6] = assay: In Vivo detection in Mice brains after oral administration of 58.33 mg/kg detected in the form of AZT after 2 hr; format: functional
Mus musculus [7] = assay: In Vivo detection in Mice brains after oral administration of 58.33 mg/kg detected in the form of AZT after 48 hr; format: functional
Mus musculus [8] = assay: In Vivo detection in Mice brains after oral administration of 58.33 mg/kg detected in the form of AZT phosphodiester 2 after 0.5 hr; format: functional
Mus musculus [9] = assay: In Vivo detection in Mice brains after oral administration of 58.33 mg/kg detected in the form of AZT phosphodiester 2 after 24 hr; format: functional
Mus musculus [10] = assay: In Vivo detection of total AZT in Mice brains after oral administration of 58.33 mg/kg after 4 hr; format: functional
In short: (§1)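 Male Swiss mice (18–20 g) dosed orally with a 3 mM solution in […] vehicle; decapitated at 0.5–48 h. Brains were homogenized in acetonitrile-water (3:1), centrifuged at 6000g for 40 min at 4 °C, lyophilized, redissolved in water and filtered (0.45 µm). Reversed-phase C18 column-switching HPLC with diode-array detection; standard spiking; vehicle-fed controls. Three mice per point, triplicates.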

Mus musculus [11] = assay: In Vivo detection of total AZT in Mice brains after oral administration of 58.33 mg/kg after 8 hr; format: functional; in short: as §1
Mus musculus [12] = assay: In Vivo detection in Mice plasma after oral administration of 58.33 mg/kg detected in the form of AZT 5`-P after 2 hr; format: functional, organism-based; set-up: dose 58.33 mg/kg
Mus musculus [13] = assay: In Vivo detection in Mice plasma after oral administration of 58.33 mg/kg detected in the form of AZT 5`-P after 4 hr; format: functional, organism-based; set-up: dose 58.33 mg/kg
Mus musculus [14] = assay: In Vivo detection in Mice plasma after oral administration of 58.33 mg/kg detected in the form of AZT 5`-P after 8 hr; format: functional, organism-based; set-up: dose 58.33 mg/kg
Mus musculus [15] = assay: In Vivo detection in Mice plasma after oral administration of 58.33 mg/kg detected in the form of AZT phosphodiester 3 after 1 hr; format: functional, organism-based; set-up: dose 58.33 mg/kg
In short: (§2)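 Male Swiss mice (18–20 g, six weeks old) given the test substance or vehicle ([…]) by gavage as a 3 mM solution (1.5 µmol/mouse). Aortic blood was collected into heparinized tubes at 0.5–48 h and centrifuged at 13000g for 10 min. Plasma was stored at -22 °C and analysed by HPLC. Three mice were used per time point, in triplicate. Values were not corrected for recovery.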

Mus musculus [16] = assay: In Vivo detection in Mice plasma after oral administration of 58.33 mg/kg detected in the form of AZT phosphodiester 3 after 48 hr; format: functional, organism-based; set-up: dose 58.33 mg/kg; in short: as §2
Mus musculus [17] = assay: In Vivo detection of total AZT in Mice brains after oral administration of 58.33 mg/kg after 48 hr; format: functional; in short: as §1
Mus musculus [18] = assay: In Vivo detection in Mice plasma after oral administration of 58.33 mg/kg detected in the form of AZT after 1 hr; format: functional, organism-based; set-up: dose 58.33 mg/kg
Mus musculus [19] = assay: In Vivo detection in Mice plasma after oral administration of 58.33 mg/kg detected in the form of AZT after 48 hr; format: functional, organism-based; set-up: dose 58.33 mg/kg; in short: as §2
Mus musculus [20] = assay: In Vivo detection in Mice plasma after oral administration of 58.33 mg/kg detected in the form of AZT phosphodiester 2 after 1 hr; format: functional, organism-based; set-up: dose 58.33 mg/kg; in short: as §2
Mus musculus [21] = assay: In Vivo detection in Mice plasma after oral administration of 58.33 mg/kg detected in the form of AZT phosphodiester 2 after 2 hr; format: functional, organism-based; set-up: dose 58.33 mg/kg; in short: as §2
Mus musculus [22] = assay: In Vivo detection in Mice plasma after oral administration of 58.33 mg/kg detected in the form of AZT phosphodiester 3 after 8 hr; format: functional, organism-based; set-up: dose 58.33 mg/kg; in short: as §2
Mus musculus [23] = assay: In Vivo detection of total AZT in Mice plasma after oral administration of 58.33 mg/kg after 1 hr; format: functional, organism-based; set-up: dose 58.33 mg/kg; in short: as §2
Mus musculus [24] = assay: In Vivo detection in Mice brains after oral administration of 20 mg/kg detected in the form of AZT phosphodiester 2 after 48 hr; format: functional
Mus musculus [25] = assay: In Vivo detection in Mice brains after oral administration of 41.63 mg/kg detected in the form of AZT 5`-P after 24 hr; format: functional
Mus musculus [26] = assay: In Vivo detection in Mice brains after oral administration of 41.63 mg/kg detected in the form of AZT after 0.5 hr; format: functional
Mus musculus [27] = assay: In Vivo detection in Mice brains after oral administration of 41.63 mg/kg detected in the form of AZT after 1 hr; format: functional
Mus musculus [28] = assay: In Vivo detection in Mice brains after oral administration of 41.63 mg/kg detected in the form of AZT after 24 hr; format: functional
Mus musculus [29] = assay: In Vivo detection in Mice brains after oral administration of 41.63 mg/kg detected in the form of AZT after 8 hr; format: functional
Mus musculus [30] = assay: In Vivo detection in Mice plasma after oral administration of 41.63 mg/kg detected in the form of AZT after 4 hr; format: functional, organism-based; set-up: dose 41.63 mg/kg
Mus musculus [31] = assay: In Vivo detection in Mice plasma after oral administration of 41.63 mg/kg detected in the form of AZT phosphodiester 2 after 24 hr; format: functional, organism-based; set-up: dose 41.63 mg/kg
Mus musculus [32] = assay: In Vivo detection in Mice plasma after oral administration of 41.63 mg/kg detected in the form of AZT phosphodiester 2 after 4 hr; format: functional, organism-based; set-up: dose 41.63 mg/kg
Mus musculus [33] = assay: In Vivo detection of total AZT in Mice brains after oral administration of 41.63 mg/kg after 0.5 hr; format: functional; in short: as §1
Mus musculus [34] = assay: In Vivo detection in Mice brains after oral administration of 41.63 mg/kg detected in the form of AZT phosphodiester 2 after 24 hr; format: functional
Mus musculus [35] = assay: In Vivo detection in Mice plasma after oral administration of 41.63 mg/kg detected in the form of AZT after 1 hr; format: functional, organism-based; set-up: dose 41.63 mg/kg
Mus musculus [36] = assay: In Vivo detection of total AZT in Mice brains after oral administration of 41.63 mg/kg after 1 hr; format: functional; in short: as §1
Mus musculus [37] = assay: In Vivo detection of total AZT in Mice plasma after oral administration of 41.63 mg/kg after 0.5 hr; format: functional, organism-based; set-up: dose 41.63 mg/kg; in short: as §2
Mus musculus [38] = assay: In Vivo detection of total AZT in Mice plasma after oral administration of 41.63 mg/kg after 48 hr; format: functional, organism-based; set-up: dose 41.63 mg/kg; in short: as §2
Mus musculus [39] = assay: In Vivo detection in Mice brains after oral administration of 41.63 mg/kg detected in the form of AZT 5`-P after 2 hr; format: functional
Mus musculus [40] = assay: In Vivo detection of total AZT in Mice plasma after oral administration of 41.63 mg/kg after 4 hr; format: functional, organism-based; set-up: dose 41.63 mg/kg; in short: as §2

CCCCCCCCCCCCCCCCOP(=O)(OCCO[C@H]1O[C@H](CO)[C@@H](O)[C@H](O)[C@@H]1O)OCC1OC(n2cc(C)c(=O)[nH]c2=O)CC1N=[N+]=[N-] (stereo not given in full)
Brain content (Mus musculus [1]): 133 nmol/g
Brain content (Mus musculus [2]): 58.6 nmol/g
Brain content (Mus musculus [3]): 0 nmol/g
Brain content (Mus musculus [4]): 0 nmol/g
Brain content (Mus musculus [5]): 1.5 nmol/g
Brain content (Mus musculus [6]): 2.9 nmol/g
Brain content (Mus musculus [7]): 1.1 nmol/g
Brain content (Mus musculus [8]): 0.3 nmol/g
Brain content (Mus musculus [9]): 5.2 nmol/g
Brain content (Mus musculus [10]): 122 nmol/g
Brain content (Mus musculus [11]): 113 nmol/g
Plasma content (Mus musculus [12]): 4 nM ml-1
Plasma content (Mus musculus [13]): 3 nM ml-1
Plasma content (Mus musculus [14]): 17.7 nM ml-1
Plasma content (Mus musculus [15]): 0 nM ml-1
Plasma content (Mus musculus [16]): 0 nM ml-1
Brain content (Mus musculus [17]): 63.5 nM ml-1
Plasma content (Mus musculus [18]): 1.3 nM ml-1
Plasma content (Mus musculus [19]): 0 nM ml-1
Plasma content (Mus musculus [20]): 0 nM ml-1
Plasma content (Mus musculus [21]): 0 nM ml-1
Plasma content (Mus musculus [22]): 0 nM ml-1
Plasma content (Mus musculus [23]): 14 nM ml-1

Cc1cn([C@H]2C[C@H](N=[N+]=[N-])[C@@H](COP(=O)(O)OCCO[C@H]3O[C@H](CO)[C@@H](O)[C@H](O)[C@@H]3O)O2)c(=O)[nH]c1=O
Brain content (Mus musculus [24]): 2.5 nM ml-1
Brain content (Mus musculus [25]): 56.5 nmol/g
Brain content (Mus musculus [26]): 1.8 nmol/g
Brain content (Mus musculus [27]): 1.9 nmol/g
Brain content (Mus musculus [28]): 0.8 nmol/g
Brain content (Mus musculus [29]): 0.9 nmol/g
Plasma content (Mus musculus [30]): 0 nM ml-1
Plasma content (Mus musculus [31]): 0 nM ml-1
Plasma content (Mus musculus [32]): 0 nM ml-1
Brain content (Mus musculus [33]): 38.6 nM ml-1
Brain content (Mus musculus [34]): 4.5 nM ml-1
Plasma content (Mus musculus [35]): 18.3 nM ml-1
Brain content (Mus musculus [36]): 97.7 nmol/g
Plasma content (Mus musculus [37]): 56.5 nM ml-1
Plasma content (Mus musculus [38]): 17.9 nM ml-1
Brain content (Mus musculus [39]): 19.8 nM ml-1
Plasma content (Mus musculus [40]): 6.7 nM ml-1
